Source: ChEMBL document CHEMBL1275337, “Biflavonoids from Torreya nucifera displaying SARS-CoV 3CL(pro) inhibition” (Bioorg Med Chem, 2010)

What was measured:
[1] = target: Replicase polyprotein 1ab (Severe acute respiratory syndrome-related coronavirus) (UniProt P0C6X7); assay: Inhibition of SARS coronavirus 3C-like protease at 200 uM after 60 mins by FRET assay
[2] = target: T1, Replicase polyprotein 1ab (Severe acute respiratory syndrome-related coronavirus, UniProt P0C6X7); assay: Inhibition of SARS coronavirus 3C-like protease after 60 mins by FRET assay
[3] = target: T1, Replicase polyprotein 1ab; assay: Non-competitive inhibition of SARS coronavirus 3C-like protease by Dixon plot analysis
Outline: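 Inhibition mode comes from FRET protease rates at substrate concentrations of 2.5, 5.0 and 10.0 µM across several inhibitor concentrations. Ki is taken from Dixon (1/V versus [I]) and Lineweaver-Burk plots; type is assigned from Vmax versus inhibitor concentration. Triplicate experiments.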

Row | SMILES | inhibition [1] [%] | IC50 [2] [µM] | Ki [3] [µM]
1 | CC(=O)Oc1cc2c(cc1C(C)C)CC[C@H]1[C@](C)(CO)CCC[C@]21C | 78.6 | 129 | –
2 | CC(C)c1cc2c(cc1O)[C@@]1(C)CCC[C@@](C)(CO)[C@@H]1CC2 [18-HYDROXYFERRUGINOL] | 45.8 | 221 | –
3 | CC(C)c1cc2c(cc1O)[C@@]1(C)CCC[C@@](C)(C=O)[C@@H]1CC2 [18-OXOFERRUGINOL] | 70.5 | 163 | –
4 | CC(C)C1=CC2=CC[C@@H]3[C@](C)(CCC[C@@]3(C)C(=O)O)[C@H]2CC1 [ABIETIC ACID] | 58 | 189 | –
5 | O=c1cc(-c2ccc(O)c(-c3c(O)cc(O)c4c(=O)cc(-c5ccc(O)cc5)oc34)c2)oc2cc(O)cc(O)c12 [AMENTOFLAVONE] | – | – | 13.8
6 | O=c1cc(-c2ccc(O)cc2)oc2cc(O)cc(O)c12 [APIGENIN] | 40 | 281 | –
7 | COc1ccc(-c2cc(=O)c3c(O)cc(O)cc3o2)cc1-c1c(O)cc(O)c2c(=O)cc(-c3ccc(O)cc3)oc12 [BILOBETIN] | – | 72.3 | 80.4
8 | CC(C)c1cc2c(cc1O)[C@@]1(C)CCCC(C)(C)[C@@H]1CC2 [FERRUGINOL] | 92.7 | 49.6 | –
9 | COc1cc(O)c2c(=O)cc(-c3ccc(OC)c(-c4c(O)cc(O)c5c(=O)cc(-c6ccc(O)cc6)oc45)c3)oc2c1 [GINKGETIN] | – | 32 | 30.2
10 | CC(C)c1cc2c(cc1O)[C@@]1(C)CC[C@H](O)C(C)(C)[C@@H]1CC2 [HINOKIOL] | 39.1 | 233 | –
11 | C=C[C@@]1(C)CC[C@H]2C(=CC[C@@H]3[C@]2(C)CCC[C@@]3(C)C(=O)O)C1 [ISOPIMARIC ACID] | 28.9 | 283 | –
12 | C=C1CC[C@H]2[C@](C)(CO)CCC[C@]2(C)[C@H]1CC/C(C)=C\CO [KAYADIOL] | 75.2 | 138 | –
13 | O=c1cc(-c2ccc(O)c(O)c2)oc2cc(O)cc(O)c12 [LUTEOLIN] | – | 20 | –
14 | COC(=O)[C@]1(C)CCC[C@]2(C)c3ccc(C(C)C)cc3CC[C@@H]12 [METHYL DEHYDROABIETATE] | 46.7 | 207 | –
15 | COc1ccc(-c2cc(=O)c3c(O)cc(O)c(-c4cc(-c5cc(=O)c6c(O)cc(OC)cc6o5)ccc4OC)c3o2)cc1 [SCIADOPITISIN] | – | 38.4 | 35.6
